Source: PubChem BioAssay (Broad Institute)
DENV2 CPE = protects cells from dengue virus 2 cytopathic effect; DENV2-infected cells, cytopathic effect rescue, plate reader; CPE inhibition, % at 9.99 µM; actives 1.7% (n = 350,000); in the data active = CPE inhibition above about 20%, passing the limit was not always enough; inconclusive = no clear call, values can overlap the other calls; tested in BHK-21 cells
miR-122 sensor = blocks miR-122 activity in Huh7 sensor cells. Huh7 miR-122 Renilla luciferase sensor, 48 h; neutral wells = 0, positive control = 100. activation (reporter increase), % at 12.5 µM. actives 0.3% (n = 340,000);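 active = mean replicate activation score at least 90 and every replicate individually at or above 90; inconclusive = only one of the two criteria met; inactive = neither criterion met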;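 note: higher luciferase means less miR-122 activity so hits act as miR-122 inhibitors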
ERAP1 inh = ERAP1 (human) enzyme inhibition; AID 652197; inhibition, % at 10.7 µM; actives 0.15% (n = 340,000); recombinant ERAP1, Leu-AMC fluorescence, 60 min;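 active = mean replicate inhibition of at least 30%, or all replicates individually reaching that 30% level; inactive = mean below 30% and not every replicate reaching it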
GSIS activator = primary screen for activators of insulin secretion dependent on glucose, INS-1E cells, GLuc reporter luminescence; INS-1E GLuc reporter insulin secretion, 2-3 h; activation, % at 16.6 µM; actives 0.61% (n = 370,000); AID 743287;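 active = lowest replicate activation of at least 40%, so every replicate reaches that level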
F508del corr = CFTR F508del correction in bronchial cells; CFBE cells, YFP halide quenching; stimulated with forskolin plus potentiator P3; % fluorescence drop versus neutral controls; actives 0.36% (n = 350,000); activity (quench increase), % at 7.58 µM; AID 720511;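 active = mean added fluorescence quench of at least 8% versus neutral control, with both replicates also reaching 8%; inconclusive = only one of the mean or replicate conditions met; inactive = mean below 8% and not both replicates reaching 8%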;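 note: cells transiently co-express mutant CFTR-F508del with the halide-sensitive YFP; corrector assay measuring rescue of mutant channel to the surface after 24 h compound exposure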
E-sel inducer = induces E-selectin expression in human endothelial cells; P16581; HUVEC E-selectin immunofluorescence imaging; normalized: neutral wells 0, TNF-alpha wells 100; activation, % at 7.58 µM; actives 0.37% (n = 260,000);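 active = mean E-selectin-positive cell signal at least 10% of the positive control, reached in at least 60% of replicates, without over 20% cell loss; inconclusive = no rule given, readout overlaps actives, possibly toxicity-flagged; inactive = the rest, including those meeting only one limit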
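Test system – human umbilical vein endothelial cells (HUVEC), E-selectin induction · Input – 3,000 HUVEC seeded per well · Buffer or medium – EGM-2, gelatin · Compound dosing – single-point compound dose · Detection – immunofluorescence imaging · Measure – percent E-selectin-positive cells · Controls – TNF-alpha high, DMSO low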
Large screens that a line does not name were inactive; ! = not active in a repeat. This is a sample that favours compounds with a hit; in the whole collection about 2.6% have one here.

C[C@@H]1CCCCO[C@H](CN(C)Cc2ccncc2)[C@H](C)CN([C@@H](C)CO)C(=O)c2cc(NS(=O)(=O)c3cn(C)cn3)ccc2O1	none
COc1cccc(N2CCN(CC(=O)Nc3ccccc3C(=O)NCCc3ccccc3)CC2)c1	none (no result: miR-122 sensor, GSIS activator, E-sel inducer)
Cc1ccc(S(=O)(=O)Nc2ccc3c(c2)C(=O)N([C@H](C)CO)C[C@@H](C)[C@H](CN(C)C(=O)Nc2ccc(F)cc2)OCCCC[C@H](C)O3)cc1	none (no result: E-sel inducer)
CCC1(CC)Cc2ccccc2-c2[nH]c(=S)[nH]c(=O)c21	none (no result: miR-122 sensor, GSIS activator, E-sel inducer)
CO[C@H]1CN(C)C(=O)c2cc(NC(=O)Nc3c(C)noc3C)ccc2OC[C@H](C)N(C)C[C@@H]1C	none (no result: miR-122 sensor)
CCOC(=O)[C@H]1[C@H]2COc3ccc(Br)cc3[C@@H]2N2C(=O)CN(Cc3ccco3)C(=O)[C@@]12C	DENV2 CPE 50 (no result: ERAP1 inh, GSIS activator)
COC(=O)C1=C(C)N(Cc2ccc(C(F)(F)F)cc2)C(=NCc2ccccc2C(F)(F)F)NC1c1ccc(C(F)(F)F)cc1 (stereo unspecified)	none (no result: miR-122 sensor, GSIS activator)
O=C(c1cccnc1)N1C[C@@H]2[C@H](c3ccccc31)[C@H](CO)N2CC1CCCCC1	DENV2 CPE 29
CCOc1cccc(C2NC(=S)NC(C)=C2C(=O)Nc2ccccc2)c1 (stereo unspecified)	none (no result: DENV2 CPE, ERAP1 inh, F508del corr, E-sel inducer)
CNc1ccc2c3c(cccc13)C(=O)N(C)C2=O	F508del corr 20 (no result: miR-122 sensor)
COCC(=O)NC[C@H]1N[C@H](CO)[C@H]1c1ccc(C2=CCCC2)cc1	none (no result: ERAP1 inh)
CC(C)CC#Cc1ccc2c(c1)O[C@H](CN(C)S(C)(=O)=O)[C@@H](C)CN([C@@H](C)CO)S2(=O)=O	none (no result: F508del corr)
CCOC(=O)c1c(SC)n(-c2ccccc2)c(=S)n(-c2ccccc2)c1=O	DENV2 CPE inconclusive
COCCNC(=O)c1cc(-c2ccc(-c3ccccc3)cc2)nc2ccccc12	F508del corr 9.9 (no result: E-sel inducer)
CC(C)NC(=O)N1CC2(C1)[C@@H](c1ccccc1)[C@@H](CO)N2C(=O)C1CCCCC1	DENV2 CPE inconclusive (no result: miR-122 sensor)
Cc1cc(NCc2ccccn2)n2nc(C)c(-c3ccccc3)c2n1	F508del corr 11.7 (no result: miR-122 sensor)
COc1cc2[nH]c3c(N4CCN(c5ccc(Cl)cc5)CC4)ncnc3c2cc1OC	none (no result: DENV2 CPE, ERAP1 inh, F508del corr, E-sel inducer)
COc1cccc(C(=O)Nc2cccc(C(=O)N3CCOCC3)c2)c1	none (no result: DENV2 CPE, miR-122 sensor, ERAP1 inh, GSIS activator, F508del corr)
O=C(NNS(=O)(=O)c1ccccc1)c1cc2cc3ccccc3nc2s1	none (no result: DENV2 CPE, ERAP1 inh, GSIS activator, F508del corr)
C[C@H]1CN([C@@H](C)CO)C(=O)Cc2cc(NC(=O)CCN3CCOCC3)ccc2O[C@H]1CN(C)S(=O)(=O)c1ccc(F)cc1	none
CN(Cc1ccccc1)c1ccc(C(CC(N)=O)NC(=O)Cc2ccc(Br)cc2)cc1[N+](=O)[O-] (stereo unspecified)	DENV2 CPE 136 (no result: GSIS activator)
CCOC(=O)N(C)C[C@@H]1OCc2cnnn2CCCC(=O)N([C@@H](C)CO)C[C@@H]1C	DENV2 CPE 70.1!
O=C(c1cccs1)N(Cc1cccc(F)c1)C1CCS(=O)(=O)C1 (stereo unspecified)	GSIS activator 46 (no result: miR-122 sensor, E-sel inducer)
C[C@@H]1CCCCO[C@@H](CN(C)S(=O)(=O)c2cccs2)[C@H](C)CN([C@H](C)CO)C(=O)c2cc(NC(=O)Nc3ccccc3)ccc2O1	DENV2 CPE 60.3 (no result: E-sel inducer)
COc1ccccc1-c1ccc([C@H]2[C@@H](CO)N[C@@H]2CNC(=O)C2CCCC2)cc1	DENV2 CPE 24.9 (no result: miR-122 sensor)
CO[C@H]1CC[C@H]2CCOc3ccc(C#N)cc3C(=O)N(C)CCCC(=O)N(C)C[C@@H]1O2	none (no result: miR-122 sensor, F508del corr)
COc1ccc(C(C)NC(=O)c2ccc(Br)cc2)cc1OC (stereo unspecified)	none (no result: GSIS activator, E-sel inducer)
O=C(Nc1ccccc1)Nc1nnc(-c2cccs2)s1	GSIS activator 69 (no result: DENV2 CPE, ERAP1 inh, F508del corr)
